Laboratory results from ChEMBL document CHEMBL1132160, “Structure-antiviral activity relationship in the series of pyrimidine and purine N-[2-(2-phosphonomethoxy)ethyl] nucleotide analogues. 1. Derivatives substituted at the carbon atoms of the base” (J Med Chem, 1999).
Converted amounts (≈) assume the structure as drawn.

Legend:
[1] = Inhibitory activity against murine sarcoma virus induced transformation of murine C3H/3T3 embryo fibroblasts; type: functional, Mus musculus
Summary of the method: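 Murine C3H/3T3 embryo fibroblasts were seeded at 5 × 10⁵ cells/mL. After 24 h they were infected with 80 focus-forming units of MSV for 90–120 min at 37 °C. The medium was then replaced with fresh medium containing various compound concentrations, and transformation was examined microscopically after 6 days.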

[2] = tested on: Human immunodeficiency virus 1; assay: Inhibition of human immunodeficiency virus type 1 (HIV-1) induced cytopathogenicity in CEM cells; type: functional, organism-based; settings: Human immunodeficiency virus 1, CCRF-CEM
Summary of the method: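 CEM cells (~3 × 10⁵ cells/mL) were infected with 100 CCID50 of HIV-1 (IIIB)/mL and plated with dilutions of compound. After 4 days at 37 °C, giant cell formation was assessed microscopically.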

[3] = tested on: Human immunodeficiency virus 2; assay: Inhibition of human immunodeficiency virus type 2 (HIV-2) induced cytopathogenicity in CEM cells; type: functional, organism-based; settings: Human immunodeficiency virus 2, CCRF-CEM
Human alphaherpesvirus 1 [4] = assay: Inhibition of herpes simplex virus type 1 (HSV-1) F strain; type: functional, organism-based
Summary of the method: (§1)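 Confluent E6SM cell cultures were inoculated with 100 CCID50 of virus and allowed 1 h for adsorption. Residual virus was then removed, and the cells were incubated with test compound at 400, 200, 100, ... μg/mL. Viral cytopathicity was scored once it reached completion in untreated infected controls.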

Human alphaherpesvirus 1 [5] = assay: Inhibitory activity against herpes simplex virus type 1 (HSV-1) KOS strain; type: functional, organism-based; summary of the method: as §1
Human alphaherpesvirus 1 [6] = assay: Inhibitory activity against herpes simplex virus type 1 (HSV-1) McIntyre strain; type: functional, organism-based; summary of the method: as §1
[7] = Inhibitory activity against herpes simplex virus type 2 (HSV-2) 196 strain; type: functional; summary of the method: as §1
Human alphaherpesvirus 2 [8] = assay: Inhibitory activity against herpes simplex virus type 2 (HSV-2) Lyons strain; type: functional, organism-based; summary of the method: as §1
Vaccinia virus [9] = assay: Inhibitory activity against vaccinia virus (VV); type: functional, organism-based; settings: Orthopoxvirus vaccinia
Summary of the method: (§2)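 Confluent E6SM cell cultures were inoculated with 100 CCID50 of virus and left for 1 h adsorption, then residual virus was removed. Cultures were incubated with test compound at serial concentrations (400, 200, 100, ... μg/mL). Virus-induced cytopathicity was scored once it reached completion in untreated infected control cultures.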

Cytomegalovirus [10] = assay: Inhibitory activity against cytomegalovirus (CMV) AD 169 strain; type: functional, organism-based; settings: Human betaherpesvirus 5
Summary of the method: (§3)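 HEL cell cultures, grown to confluence, received 100 CCID50 of virus. After 1 h adsorption, the inoculum was removed and the cultures were incubated with serial concentrations of compound (400, 200, 100, ... μg/mL).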

Cytomegalovirus [11] = assay: Inhibitory activity against cytomegalovirus (CMV) Davis strain; type: functional, organism-based; settings: Human betaherpesvirus 5; summary of the method: as §3
[12] = tested on: Human immunodeficiency virus 1; assay: Inhibitory activity of compound against human immunodeficiency virus type 1 (HIV-1) induced cytopathogenicity in MT-4 cells; type: functional, organism-based; settings: Human immunodeficiency virus 1, MT4
Summary of the method: (§4)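 Human MT-4 cells (~4 × 10⁵ cells/mL) were infected with 100 CCID50 of HIV-1 (IIIB)/mL and seeded into wells containing compound dilutions. After 5 days at 37 °C, viable cells were counted by trypan blue exclusion in a blood cell counting chamber.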

[13] = tested on: Human immunodeficiency virus 2; assay: Inhibitory activity against human immunodeficiency virus type 2 (HIV-2) induced cytopathogenicity in MT-4 cells; type: functional, organism-based; settings: Human immunodeficiency virus 2, MT4
HEL [14] = assay: Compound was evaluated for inhibitory activity against varicella zoster virus thymidine kinase (VZV TK-) 07/1 strain; NA=not active; type: functional, cell-based, Homo sapiens
Human alphaherpesvirus 2 [15] = assay: Inhibitory activity against herpes simplex virus type 2 (HSV-2) G strain; type: functional, organism-based; summary of the method: as §1
Human alphaherpesvirus 1 [16] = assay: Inhibitory activity against herpes simplex virus type 1 (HSV-1) F strain; type: functional, organism-based; summary of the method: as §1
Human alphaherpesvirus 1 [17] = assay: Inhibitory activity against herpes simplex virus type 1 (HSV-1) KOS strain.; type: functional, organism-based; summary of the method: as §1
Human alphaherpesvirus 1 [18] = assay: Iactivity against herpes simplex virus type 1 (HSV-1) McIntyre strain.; type: functional, organism-based; summary of the method: as §1
E6SM [19] = assay: Compound was evaluated for inhibitory activity against herpes simplex virus type 1 thymidine kinase (HSV-1 TK-) B2006 strain; NA=not active; type: functional, cell-based, Homo sapiens; summary of the method: as §1
Human alphaherpesvirus 2 [20] = assay: Inhibitory activity against herpes simplex virus type 2 (HSV-2) 196 strain.; type: functional, organism-based; summary of the method: as §1
Human alphaherpesvirus 2 [21] = assay: Inhibitory activity against herpes simplex virus type 2 (HSV-2) G strain.; type: functional, organism-based; summary of the method: as §1
E6SM [22] = assay: Inhibitory activity against herpes simplex virus type 2 (HSV-2) Lyons strain.; type: functional, cell-based, Homo sapiens; summary of the method: as §1
Vaccinia virus [23] = assay: Inhibitory activity against vaccinia virus (VV).; type: functional, organism-based, Orthopoxvirus vaccinia; summary of the method: as §2
HEL [24] = assay: Compound was evaluated for inhibitory activity against cytomegalovirus (CMV) AD 169 strain; NA=not active; type: functional, cell-based, Homo sapiens; summary of the method: as §3
HEL [25] = assay: Compound was evaluated for inhibitory activity against varicella zoster virus thymidine kinase (VZV TK+) OKA strain; NA=Not Active; type: functional, cell-based, Homo sapiens; summary of the method: as §3
HEL [26] = assay: Compound was evaluated for inhibitory activity against varicella zoster virus thymidine kinase (VZV TK+) YS strain; NA=not active; type: functional, cell-based, Homo sapiens; summary of the method: as §3
Human alphaherpesvirus 1 [27] = assay: Inhibitory activity against herpes simplex virus type 1 thymidine kinase (HSV-1 TK-) VMW 1837 strain.
HEL [28] = assay: Compound was evaluated for inhibitory activity against cytomegalovirus (CMV) Davis strain; NA=Not Active; type: functional, cell-based, Homo sapiens; summary of the method: as §3
Vaccinia virus [29] = assay: Compound was evaluated for inhibitory activity against vaccinia virus (VV); NA=not active; type: functional, organism-based, Orthopoxvirus vaccinia; summary of the method: as §2
MT4 = assay: Inhibitory activity of compound against human immunodeficiency virus type 1 (HIV-1) induced cytopathogenicity in MT-4 cells; NA=Not Active; type: functional, cell-based; summary of the method: as §4

Compound	EC50 [1] [µg/mL]	EC50 (Human alphaherpesvirus 1 [4]) [µg/mL]	EC50 (Human alphaherpesvirus 1 [5]) [µg/mL]	EC50 [7] [µg/mL]	EC50 (Cytomegalovirus [10]) [µg/mL]	EC50 (Cytomegalovirus [11]) [µg/mL]	EC50 [12] [µg/mL]	EC50 (HEL [14])	EC50 (Human alphaherpesvirus 2 [15]) [µg/mL]	EC50 (Human alphaherpesvirus 1 [16])	EC50 (Human alphaherpesvirus 1 [17])	EC50 (Human alphaherpesvirus 1 [18])	EC50 (E6SM [19])	EC50 (Human alphaherpesvirus 2 [20])	EC50 (Human alphaherpesvirus 2 [21])	EC50 (E6SM [22])	EC50 (Vaccinia virus [23])	EC50 (HEL [24])	EC50 (HEL [25])	EC50 (Human alphaherpesvirus 1 [27])	other results
Nc1ncnc2c1ccn2CCOCP(=O)(O)O	4.1 (≈ 15.1 µM)	150 (≈ 551 µM)	200 (≈ 735 µM)	200 (≈ 735 µM)	> 50	> 50	7.56 (≈ 27.8 µM)	Not Active	70 (≈ 257 µM)												EC50 [2]: 4 µg/mL (≈ 14.7 µM); EC50 [3]: 2.5 µg/mL (≈ 9.18 µM); EC50 (Human alphaherpesvirus 1 [6]): 100 µg/mL (≈ 367 µM); EC50 (Human alphaherpesvirus 2 [8]): 100 µg/mL (≈ 367 µM); EC50 (Vaccinia virus [9]): 150 µg/mL (≈ 551 µM); EC50 [13]: 8.27 µg/mL (≈ 30.4 µM)
CCOP(=O)(COCCn1cnc2c(N)nc(N)nc21)OCC	> 200						> 400	Not Active		Not Active	Not Active	Not Active	Not Active	Not Active	Not Active	Not Active	Not Active	Not Active	Not Active	Not Active	EC50 (HEL [26]): Not Active; EC50 [13]: > 400 µg/mL
Cc1cn(CCOCP(=O)(O)O)c(=O)nc1N	> 200						> 100	Not Active		Not Active	Not Active	Not Active	Not Active	Not Active	Not Active	Not Active		Not Active	Not Active	Not Active	EC50 (HEL [28]): Not Active; EC50 (HEL [26]): Not Active; EC50 (Vaccinia virus [29]): Not Active
CC(C)OP(=O)(COCCn1cnc2c(N)nc(Cl)nc21)OC(C)C	> 100				0.65 (≈ 1.66 µM)	0.7 (≈ 1.79 µM)	> 20	Not Active		Not Active	Not Active	Not Active		Not Active	Not Active	Not Active	Not Active			Not Active	
Nc1ccn(CCOCP(=O)(O)O)c(=O)n1	> 200	300 (≈ 1200 µM)	300 (≈ 1200 µM)	300 (≈ 1200 µM)	75 (≈ 301 µM)	70 (≈ 281 µM)			300 (≈ 1200 µM)			Not Active	Not Active			Not Active					EC50 (MT4): Not Active
CCOP(=O)(O)COCCn1cnc2c(N)ncnc21	120 (≈ 398 µM)	150 (≈ 498 µM)		150 (≈ 498 µM)					70 (≈ 232 µM)		Not Active							Not Active			EC50 [2]: > 100 µg/mL; EC50 [3]: > 100 µg/mL; EC50 (Human alphaherpesvirus 1 [6]): 300 µg/mL (≈ 996 µM); EC50 (Human alphaherpesvirus 2 [8]): 150 µg/mL (≈ 498 µM); EC50 (HEL [28]): Not Active
Nc1ccnc2c1ncn2CCOCP(=O)(O)O	13.8 (≈ 50.7 µM)		> 400		> 400	> 400			> 400												EC50 (Vaccinia virus [9]): > 400 µg/mL; EC50 (MT4): Not Active
Cc1ncnc2c1ncn2CCOCP(=O)(O)O	> 200				100 (≈ 367 µM)	200 (≈ 735 µM)	> 400	Not Active		Not Active	Not Active	Not Active	Not Active	Not Active	Not Active	Not Active	Not Active		Not Active	Not Active	EC50 (HEL [26]): Not Active
